ChEMBL document CHEMBL1649302, “New small-molecule inhibitor class targeting human immunodeficiency virus type 1 virion maturation” (Antimicrob Agents Chemother, 2009)
Active and inactive are the calls of the source. The rule behind the calls is not given here.

Assays:
[1] = system: Human immunodeficiency virus 1; assay: Antiviral activity against HIV1 NL4-3 infected in human MT2 cells assessed as protection against virus-induced cytopathogenicity after 6 days by XTT assay; type: functional, organism-based; conditions: Human immunodeficiency virus 1, NL4-3, MT2, 144 h
Procedure, shortened: (§1)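 Host cells were infected with NL4-3 or IIIB (MOI 0.08) or RF (MOI 0.025–0.819) and seeded at 2 × 10⁴/well onto half-log compound dilutions. After 6 days, XTT/PMS was added for 4 h and formazan was read at 450 nm. EC50 was the concentration giving 50% of the formazan of uninfected, compound-free cells.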

[2] = system: Human immunodeficiency virus 1; assay: Antiviral activity against HIV1 92HT594 infected in human MT2 cells assessed as inhibition of viral p24 antigen production after 5 days; type: functional, organism-based; conditions: Human immunodeficiency virus 1, 92HT594, MT2, 120 h
Procedure, shortened: (§2)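 PM1 cells (NL4-3, Ba-L) or MT-2 cells (92HT594, 92HT599) were infected at MOI 0.16 for 2 h and washed. They were plated at 1 × 10⁴ cells/well (2 × 10⁵/ml) onto half-log compound dilutions. Supernatant p24 was quantified by ELISA at day 5. EC50 was the concentration giving a 50% decrease versus infected, compound-free cells.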

[3] = system: Human immunodeficiency virus 1; assay: Antiviral activity against HIV1 NL4-3 infected in human HeLa cells assessed as decrease in single-cycle viral infection after 72 hrs by beta-galactosidase reporter gene assay; type: functional, organism-based; conditions: Human immunodeficiency virus 1, NL4-3, HeLa
Procedure, shortened: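 HeLa CD4 LTR/beta-Gal cells (1 × 10⁴/well, DMEM + 10% FBS) were pre-dosed with half-log compound dilutions. They were infected at MOI 0.03 with single-cycle NL4-3 reporter virus made by cotransfecting HEK 293 cells with pNL4-3deltaEnv and an NL4-3 envelope vector. EC50 is from beta-gal reporter activity relative to infected untreated cells, across three experiments.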

[4] = system: Human immunodeficiency virus 1; assay: Antiviral activity HIV1 92TH014 infected in human PBMC after 7 days by scintillation counting; type: functional, organism-based; conditions: Human immunodeficiency virus 1, 92TH014, 168 h
Procedure, shortened: (§3)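 Fresh PBMCs from HIV/HBV-seronegative donors were PHA-stimulated (4 μg/ml, 48–72 h) and kept with IL-2 (20 U/ml), with at least two donors pooled. Cells were seeded at 5 × 10⁴/well and infected (final MOI ≅0.1) with nine compound concentrations in triplicate wells. After 7 days, reverse transcriptase activity was measured in cell-free supernatant.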

[5] = system: Human immunodeficiency virus 1; assay: Antiviral activity HIV1 92US076 infected in human PBMC after 7 days by scintillation counting; type: functional, organism-based; conditions: Human immunodeficiency virus 1, 92US076, 168 h; procedure, shortened: as §3
[6] = system: Human immunodeficiency virus 1; assay: Antiviral activity HIV1 92RW009 infected in human PBMC after 7 days by scintillation counting; type: functional, organism-based; conditions: Human immunodeficiency virus 1, 92RW009, 168 h
Procedure, shortened: (§4)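 PBMCs came from buffy coats pooled from 3–4 seronegative donors, were PHA-stimulated (1.5 μg/ml, 3 days) and frozen. Thawed cells were infected 1 h at 37°C with virus input set by TCID50, then pelleted and resuspended in IL-2 (10 ng/ml). They were plated at 4 × 10⁵ cells/ml onto compounds for 7 days at 37°C. Supernatant RT activity was measured by Quan-T-RT scintillation assay.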

[7] = Therapeutic index, ratio of CC50 for human PBMC to EC50 for HIV1 92US660 infected in human PBMC; conditions: read-out: TI
Procedure, shortened: (§5)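 PHA-stimulated (4 μg/ml, 48 to 72 h) PBMCs pooled from at least two seronegative donors, kept with 20 U/ml IL-2, plated at 5 × 10⁴ cells/well. Infected with clinical isolate (final MOI ≅0.1) alongside nine compound concentrations in triplicate wells, 7 days. Supernatant reverse transcriptase activity measured. TI is mean PBMC CC50 divided by mean EC50.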

[8] = system: Human immunodeficiency virus 1; assay: Antiviral activity against HIV1 RF infected in human CEM-SS cells assessed as protection against virus-induced cytopathogenicity after 6 days by XTT assay; type: functional, organism-based; conditions: Human immunodeficiency virus 1, RF, 144 h; procedure, shortened: as §1
[9] = Therapeutic index, ratio of CC50 for human PBMC to EC50 for HIV1 92BR004 infected in human PBMC; conditions: read-out: TI
Procedure, shortened: (§6)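 TI was the mean PBMC CC50 divided by the mean EC50 from the 7-day PBMC reverse transcriptase assay.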

[10] = system: Human immunodeficiency virus 1; assay: Antiviral activity HIV1 93BR021 infected in human PBMC after 7 days by scintillation counting; type: functional, organism-based; conditions: Human immunodeficiency virus 1, 93BR021, 168 h; procedure, shortened: as §3
[11] = Therapeutic index, ratio of CC50 for human MT2 cells to EC50 for HIV1 3B infected in human MT2 cells; type: cell-based; conditions: read-out: TI
Procedure, shortened: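 TI was the mean CC50 (XTT, uninfected MT-2) divided by the mean EC50, determined for each cell line in each experiment.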

[12] = system: Human immunodeficiency virus 1; assay: Antiviral activity against HIV1 assessed as inhibition of virion maturation-associated CA/SP1 processing at 2 times EC90; type: functional, organism-based
[13] = system: Human immunodeficiency virus 1; assay: Antiviral activity HIV1 3B infected in human PBMC after 7 days by scintillation counting; type: functional, organism-based; conditions: Human immunodeficiency virus 1, 3B, 168 h; procedure, shortened: as §4
[14] = Therapeutic index, ratio of CC50 for human PBMC to EC50 for HIV1 CMU06 infected in human PBMC; conditions: read-out: TI
Procedure, shortened: (§7)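 Frozen PHA-stimulated (1.5 μg/ml, 3 days) buffy-coat PBMCs pooled from three or four seronegative donors. Infected with a TCID50-based virus input per 10⁶ cells for 1 h at 37°C, then pelleted and resuspended in 10 ng/ml IL-2. Plated at 4 × 10⁵ cells/ml on compound dilutions for 7 days at 37°C. Supernatant RT measured by Quan-T-RT. TI is mean CC50 divided by mean EC50.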

[15] = system: Human immunodeficiency virus 1; assay: Antiviral activity HIV1 92BR004 infected in human PBMC after 7 days by scintillation counting; type: functional, organism-based; conditions: Human immunodeficiency virus 1, 92BR004, 168 h; procedure, shortened: as §4
[16] = Therapeutic index, ratio of CC50 for human PBMC to EC50 for HIV1 92BR017 infected in human PBMC; conditions: read-out: TI; procedure, shortened: as §7
[17] = Therapeutic index, ratio of CC50 for human PBMC to EC50 for HIV1 92HT596 infected in human PBMC; conditions: read-out: TI; procedure, shortened: as §7
[18] = Therapeutic index, ratio of CC50 for human PBMC to EC50 for HIV1 3B infected in human PBMC; conditions: read-out: TI; procedure, shortened: as §6
[19] = Therapeutic index, ratio of CC50 for human PBMC to EC50 for HIV1 92BR014 infected in human PBMC; conditions: read-out: TI; procedure, shortened: as §5
[20] = system: Human immunodeficiency virus 1; assay: Antiviral activity against HIV1 Ba-L infected in human PM1 cells assessed as inhibition of viral p24 antigen production after 5 days; type: functional, organism-based; conditions: Human immunodeficiency virus 1, Ba-L, PM1, 120 h; procedure, shortened: as §2
[21] = system: Human immunodeficiency virus 1; assay: Antiviral activity against HIV1 harboring spacer peptide A1V mutant protein infected in human HeLa cells assessed as decrease in viral infection after […] by beta-galactosidase reporter gene assay; type: functional, organism-based; conditions: Human immunodeficiency virus 1, HeLa
Procedure, shortened: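 MT-2 cells were infected for 2 h with wild-type NL4-3 or recombinant NL4-3 carrying CA I201V or SP1 A1V. They were then cocultured with HeLa CD4 LTR/beta-Gal indicator cells in serially diluted compound. Beta-gal reporter was read after 4 days. EC50s are means ± SD of 3–6 experiments. Fold change is mutant EC50 divided by wild-type EC50.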

[22] = Cytotoxicity against human PM1 cells after 5 days by XTT assay; type: cell-based
Procedure, shortened: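 CC50 in uninfected PM1 cells was measured by the XTT dye-reduction method: XTT/PMS for 4 h, absorbance at 450 nm, 50% of compound-free formazan.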

With `CC(C)(C)c1ccc(C(Cn2cccc(C(F)(F)F)c2=O)NC2Cc3ccccc3C2)cc1` (configuration not stated) the EC50 [1] was 360 nM, the EC50 [2] was 240 nM and the EC50 [3] was greater than 10000 nM. The EC50 [4] was greater than 17000 nM, the EC50 [5] was 7 nM and the EC50 [6] was 1400 nM. It also gave a selectivity ratio [7] of 1, an EC50 [8] greater than 20000 nM and a selectivity ratio [9] of 52. The EC50 [10] was 40 nM, the selectivity ratio [11] was 1120 and the inhibition [12] was “Active”. The EC50 [13] was 320 nM, the selectivity ratio [14] was 14 and the EC50 [15] was 330 nM. The selectivity ratio [16] was 142, the selectivity ratio [17] was 53 and the selectivity ratio [18] was 53. The selectivity ratio [19] was 2, the EC50 [20] was 5300 nM and the EC50 [21] was greater than 3200 nM. For the same compound, the CC50 at 120 h [22] was 19000 nM.
